Measurements as given in ChEMBL document CHEMBL1151472, “In vitro interactions between tacrolimus and azoles against Candida albicans determined by different methods” (2008).
≈ marks a conversion by molar mass, not a printed value.

Assays:
Assay type in all cases: functional
[1] = system: Candida albicans; test: Antimicrobial activity against azole-resistant Candida albicans isolate CA10 assessed as growth at 0.5 ug/ml co-treated with 0.016 ug/ml calcineurin signaling inhibitor tacrolimus after 48 hrs by microdilution checkboard technique relative to control; parameters: scale not given: the % may be the effect or the level left
How it was run: (§1)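 Checkerboard microdilution in MOPS-buffered RPMI 1640 (pH 7.0, 2% dextrose). Final ranges: azole 0.125–128 μg/ml (FLC) or 0.008–8 μg/ml (ITR, VRC), tacrolimus 0.002–0.125 μg/ml; solvent 1% in single-drug wells. Inoculum 2.5 × 10^3 CFU/ml, 35°C, 48 h. Growth % = background-subtracted OD492 of each well / drug-free well. Triplicate on different days.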

[2] = system: Candida albicans; test: Antimicrobial activity against azole-resistant Candida albicans isolate CA10 assessed as growth at 128 ug/ml cotreated with 0.002 ug/ml calcineurin signaling inhibitor Tacrolimus after 48 hrs by microdilution checkboard technique relative to control; parameters: scale not given: the % may be the effect or the level left; how it was run: as §1
[3] = system: Candida albicans; test: Antimicrobial activity against azole-resistant Candida albicans isolate CA10 assessed as growth at 8 ug/ml after 48 hrs by microdilution checkerboard technique relative to control
How it was run: (§2)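 CA10 in RPMI 1640 with 2% dextrose and 0.165 M MOPS, pH 7.0. Checkerboard used twofold dilutions, with azole alone in row H and the drug-free growth control in well H1. Final inoculum was 2.5 × 10^3 CFU/ml, incubated 35°C for 48 h, with OD read at 492 nm. Growth % = background-subtracted well OD / drug-free well OD. Run in triplicate on different days.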

[4] = system: Candida albicans; test: Antimicrobial activity against azole-resistant Candida albicans isolate CA10 assessed as growth at 0.5 ug/ml cotreated with 0.008 ug/ml calcineurin signaling inhibitor tacrolimus after 48 hrs by microdilution checkerboard technique relative to control; parameters: scale not given: the % may be the effect or the level left; how it was run: as §1
[5] = system: Candida albicans; test: Antimicrobial activity against azole-resistant Candida albicans isolate CA10 assessed as growth at 64 ug/ml co-treated with 0.002 ug/ml calcineurin signaling inhibitor tacrolimus after 48 hrs by microdilution checkboard technique relative to control; parameters: scale not given: the % may be the effect or the level left; how it was run: as §2
[6] = system: Candida albicans; test: Antimicrobial activity against azole-resistant Candida albicans isolate CA10 assessed as growth at 16 ug/ml co-treated with 0.031 ug/ml calcineurin signaling inhibitor tacrolimus after 48 hrs by microdilution checkboard technique relative to control; parameters: scale not given: the % may be the effect or the level left
How it was run: (§3)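 Checkerboard microdilution in RPMI 1640 (pH 7.0, 2% dextrose, 0.165 M MOPS). Azole dilutions run along columns and FK506 along rows, at 4× final concentration. Final inoculum 2.5 × 10^3 CFU/ml from Sabouraud-subcultured cells. Incubated 35°C for 48 h; OD read at 492 nm. Background from microorganism-free plates subtracted. Growth % = well OD / drug-free well OD. Triplicate on different days, values averaged.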

[7] = system: Candida albicans; test: Antimicrobial activity against azole-resistant Candida albicans isolate CA10 assessed as growth at 16 ug/ml after 48 hrs by microdilution checkerboard technique relative to control; how it was run: as §1
[8] = system: Candida albicans; test: Antimicrobial activity against azole-resistant Candida albicans isolate CA10 assessed as growth at 1 ug/ml after 48 hrs by microdilution checkerboard technique relative to control; how it was run: as §1
[9] = system: Candida albicans; test: Antimicrobial activity against azole-resistant Candida albicans isolate CA10 assessed as growth at 0.5 ug/ml cotreated with 0.002 ug/ml calcineurin signaling inhibitor tacrolimus after 48 hrs by microdilution checkerboard technique relative to control; parameters: scale not given: the % may be the effect or the level left; how it was run: as §1
[10] = system: Candida albicans; test: Antimicrobial activity against azole-resistant Candida albicans isolate CA16 after 48 hrs by broth microdilution method; settings: isolate CA16, 48 h
How it was run: (§4)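 CLSI M27-A2 broth microdilution was run in RPMI 1640 (pH 7.0, 2% dextrose, 0.165 M MOPS). Inoculum was 2.5 × 10^3 CFU/ml, incubated 35°C for 48 h without shaking. Plates were read visually (0–5 scale) and at OD 492 nm. MIC80 = lowest concentration giving an 80% absorbance decrease vs drug-free control. Triplicate.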

[11] = system: Candida albicans; test: Antimicrobial activity against azole-susceptible Candida albicans isolate CA14 assessed as lof reduction in colony count at 10 ug/ml cotreated with calcineurin signaling inhibitor Tacrolimus after 48 hrs by XTT assay
How it was run: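 Same time-kill setup (10^5 CFU/ml start, azole ± 0.016 μg/ml FK506, 35°C). At each time point, aliquots were mixed 1:1 with XTT (0.5 g/liter in Ringer's lactate) plus 10 μM menadione final. Incubation was in the dark for up to 2 h at 35°C, then formazan was read at 492 nm. OD was converted to CFU via a standard curve (Y = 4.2610x + 4.2087). Triplicate.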

[12] = system: Candida albicans; test: Antimicrobial activity against azole-resistant Candida albicans isolate CA10 assessed as growth at 0.25 ug/ml co-treated with 0.008 ug/ml calcineurin signaling inhibitor tacrolimus after 48 hrs by microdilution checkboard technique relative to control; parameters: scale not given: the % may be the effect or the level left; how it was run: as §3
[13] = system: Candida albicans; test: Antimicrobial activity against azole-resistant Candida albicans isolate CA135 after 48 hrs by broth microdilution method; settings: isolate CA135, 48 h; how it was run: as §4
[14] = system: Candida albicans; test: Antimicrobial activity against azole-resistant Candida albicans isolate CA10 assessed as growth at 32 ug/ml cotreated with 0.016 ug/ml calcineurin signaling inhibitor Tacrolimus after 48 hrs by microdilution checkboard technique relative to control; parameters: scale not given: the % may be the effect or the level left; how it was run: as §2
[15] = system: Candida albicans; test: Antimicrobial activity against azole-resistant Candida albicans isolate CA10 assessed as growth at 0.5 ug/ml co-treated with 0.031 ug/ml calcineurin signaling inhibitor tacrolimus after 48 hrs by microdilution checkboard technique relative to control; parameters: scale not given: the % may be the effect or the level left; how it was run: as §3
[16] = system: Candida albicans; test: Antimicrobial activity against azole-resistant Candida albicans isolate CA10 assessed as growth at 0.002 ug/ml after 48 hrs by microdilution checkerboard technique relative to control; how it was run: as §1
[17] = system: Candida albicans; test: Antimicrobial activity against azole-susceptible Candida albicans isolate CA129 after 48 hrs by broth microdilution method; settings: isolate CA129, 48 h; how it was run: as §4
[18] = system: Candida albicans; test: Antimicrobial activity against azole-susceptible Candida albicans isolate CA14 co-treated with calcineurin signaling inhibitor tacrolimus after 48 hrs by microdilution checkerboard technique; settings: isolate CA14, 48 h
How it was run: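 Checkerboard microdilution in MOPS-buffered RPMI 1640 (pH 7.0, 2% dextrose) with 2.5 × 10^3 CFU/ml for 48 h at 35°C. Final FK506 was 0.002–0.125 μg/ml. Azole finals were FLC 0.125–128 μg/ml, and ITR and VRC 0.008–8 μg/ml. MIC80 is an 80% OD492 decrease vs drug-free control. Interaction was scored by FICI (synergy ≤0.5, antagonism >4) and by ΔE from triplicates.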

[19] = system: Candida albicans; test: Antimicrobial activity against azole-resistant Candida albicans isolate CA10 assessed as growth at 128 ug/ml after 48 hrs by microdilution checkerboard technique relative to control; how it was run: as §1
[20] = system: Candida albicans; test: Antimicrobial activity against azole-resistant Candida albicans isolate CA10 assessed as growth at 4 ug/ml cotreated with 0.002 ug/ml calcineurin signaling inhibitor tacrolimus after 48 hrs by microdilution checkerboard technique relative to control; parameters: scale not given: the % may be the effect or the level left; how it was run: as §2
[21] = system: Candida albicans; test: Antimicrobial activity against azole-resistant Candida albicans isolate CA10 assessed as growth at 8 ug/ml cotreated with 0.125 ug/ml calcineurin signaling inhibitor Tacrolimus after 48 hrs by microdilution checkboard technique relative to control; parameters: scale not given: the % may be the effect or the level left; how it was run: as §2
[22] = system: Candida albicans; test: Antimicrobial activity against azole-resistant Candida albicans isolate CA10 assessed as growth at 128 ug/ml cotreated with 0.004 ug/ml calcineurin signaling inhibitor Tacrolimus after 48 hrs by microdilution checkboard technique relative to control; parameters: scale not given: the % may be the effect or the level left; how it was run: as §1

OC(Cn1cncn1)(Cn1cncn1)c1ccc(F)cc1F [FLUCONAZOLE]
Activity [1]: 21% | Activity [2]: 44% | Activity [3]: 55% | Activity [4]: 34% | Activity [5]: 28% | Activity [6]: 15% | Activity [7]: 50% | Activity [8]: 56% | Activity [9]: 55% | MIC [10]: 64 µg/mL (≈ 209 µM) | Activity [11]: 1.51 | Activity [12]: 39% | MIC [13]: 64 µg/mL (≈ 209 µM) | Activity [14]: 18% | Activity [15]: 19% | Activity [16]: 97% | MIC [17]: 0.5 µg/mL (≈ 1.63 µM) | MIC [18]: 0.25 µg/mL | Activity [19]: 48% | Activity [20]: 44% | Activity [21]: 2% | Activity [22]: 45%
